miR122 inh: miR-122 inhibition in Huh7 cells | AID 602342 | 340,000 compounds, 0.3% hits | activation (reporter increase), % at 12.5 µM | Huh7 miR-122 Renilla luciferase sensor, 48 h; neutral wells = 0, positive control = 100;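 active means mean replicate activation score at least 90 and every replicate individually at or above 90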;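 further: higher luciferase means less miR-122 activity so hits act as miR-122 inhibitors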
FGF22 binding: FGF22 (human) thermal shift binding; AID 651658; 340,000 compounds, 1.5% hits; Q9HCT0; recombinant FGF22 thermal shift, SYPRO orange fluorescence; percent of sucrose octasulfate shift, DMSO zero; activity (Tm shift, normalised), % at 9.99 µM;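 active means mean Tm shift, scaled 0 neutral to 100 positive control, at about 1.3% or above, every replicate too, limit read from the data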
Target sequence (Q9HCT0 whole entry, looked up): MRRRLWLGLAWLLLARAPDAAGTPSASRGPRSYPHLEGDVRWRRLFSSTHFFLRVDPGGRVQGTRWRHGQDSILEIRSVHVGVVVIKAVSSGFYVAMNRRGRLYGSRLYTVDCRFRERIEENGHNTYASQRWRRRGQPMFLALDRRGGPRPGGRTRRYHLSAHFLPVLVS
SIRT5 block: inhibitors of human sirtuin-5 desuccinylase. Q9NXA8. 330,000 compounds, 1.1% hits. AID 652115. Purified SirT5, succinyl-peptide AMC, trypsin-coupled fluorescence. inhibition, % at 15 µM; in the data active means inhibition above about 15%
Target sequence (Q9NXA8 whole entry, looked up): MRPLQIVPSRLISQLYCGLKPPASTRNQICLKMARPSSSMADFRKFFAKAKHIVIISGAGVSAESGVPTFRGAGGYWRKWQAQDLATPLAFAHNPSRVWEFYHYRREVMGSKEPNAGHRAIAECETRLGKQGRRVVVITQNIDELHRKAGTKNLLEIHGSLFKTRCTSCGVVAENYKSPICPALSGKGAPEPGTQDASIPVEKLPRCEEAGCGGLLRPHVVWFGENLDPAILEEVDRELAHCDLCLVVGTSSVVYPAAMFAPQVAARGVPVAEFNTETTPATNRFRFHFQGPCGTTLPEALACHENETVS
S100A4 inh HTS: blocks human S100A4 binding to myosin IIA peptide | S100A4/TAMRA-MyoIIA peptide fluorescence polarization | 360,000 compounds, 0.14% hits | inhibition, % at 10.7 µM | P26447;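 active means mean inhibition of at least 70% across replicates, with every replicate also reaching that level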
Target sequence (P26447 whole entry, looked up): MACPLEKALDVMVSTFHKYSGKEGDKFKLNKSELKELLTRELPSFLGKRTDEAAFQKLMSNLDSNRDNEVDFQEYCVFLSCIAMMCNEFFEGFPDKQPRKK
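Assay system: human S100A4 monomer with TAMRA-labelled myosin IIA peptide / Buffer or medium: Calcium-containing HEPES buffer, pH 7.2 / Reagent: TAMRA-labelled myosin IIA heavy-chain peptide probe, 5 nM / Compound: one dose per compound / Timing: polarization read 5 min after assay mix addition, stable 5–60 min / Benchmarks: neutral control DMSO, positive control TFP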
E-selectin induc: induces E-selectin expression in human endothelial cells; HUVEC E-selectin immunofluorescence imaging; normalized: neutral wells 0, TNF-alpha wells 100; activation, % at 7.58 µM; 260,000 compounds, 0.37% hits;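 active means mean E-selectin-positive cell signal at least 10% of the positive control, reached in at least 60% of replicates, without over 20% cell loss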
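Material: HUVEC primary endothelial cells; Amount: 3,000 cells per well; Dosing: single concentration; Medium: EGM-2 growth medium on 0.1% gelatin-coated wells; Read-out basis: percent E-selectin-positive cells; Signal: immunofluorescence imaging; Control set: TNF-alpha, DMSO.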
Of the large screens only hits and unclear results are named; the others gave an inactive call. This is a sample that favours compounds with a hit; in the whole collection about 2.5% have one here.

C[C@@H]1CN([C@@H](C)CO)S(=O)(=O)c2ccc(C3=CCCCC3)cc2O[C@@H]1CN(C)C(=O)Cc1ccncc1	none
COc1ccc2c3c(n(C)c2c1)[C@H](CO)N(Cc1ccccn1)CC31CCN(Cc2ccccn2)CC1	none (no result: miR122 inh)
CN(C)S(=O)(=O)c1ccc(NC(=O)CCNC(=O)c2ccc([N+](=O)[O-])cc2)cc1	FGF22 binding 43
CCOC(=O)c1cnc2ccccc2c1Nc1cccc(C(=O)O)c1	none (no result: SIRT5 block, E-selectin induc)
CCO[C@@H]1OC(C(=O)O)=C[C@H](C2CC2)[C@H]1CCCO	FGF22 binding 43.9
COc1ccc2c(c1)C(C)=CC(C)(C)N2S(=O)(=O)c1ccc(C)cc1	none (no result: E-selectin induc)
C[C@H]1CN([C@@H](C)CO)C(=O)c2cccc(NC(=O)c3ccc(-c4nccs4)cc3)c2O[C@@H]1CN(C)Cc1ccc(C(=O)O)cc1	none
COc1ccc(CC(=O)NCC2CCCN(Cc3cccc(C(F)(F)F)c3)C2)cc1 (centres undefined)	none
CC(C)Oc1ccc(C(=O)Nc2ccc(C(F)(F)F)n(C)c2=O)cc1	FGF22 binding 44 (no result: E-selectin induc)
C[C@H](CO)N1C[C@H](C)[C@H](CN(C)Cc2ccccc2)Oc2c(NC(=O)CCCCCC(=O)Nc3ccccc3N)cccc2C1=O	S100A4 inh HTS 108 (no result: miR122 inh, FGF22 binding)
CN1C(=O)c2cc(NC(=O)C3CC3)ccc2OC[C@@H]2O[C@@H](CC(=O)NC3CCC3)CC[C@H]21	none
Cc1ccccc1S(=O)(=O)N1C[C@H](O)COC[C@H]2O[C@H](CC(=O)NCCc3ccccc3)CC[C@@H]21	none
CCC(=O)Nc1ccc2c(c1)OC[C@H](C)N(C(=O)C1CCC1)C[C@@H](C)[C@@H](OC)CN(C)C2=O	none (no result: miR122 inh)
C[C@H](CO)N1C[C@H](C)[C@@H](CN(C)C(=O)C2CCCCC2)OCCCC[C@H](C)Oc2ccc(NC(=O)Nc3ccc(F)cc3)cc2C1=O	SIRT5 block 21.9
CCN(C(=O)COC(=O)c1ccccc1O)c1nc2ccccc2s1	FGF22 binding 43 (no result: SIRT5 block)
CCOc1cc(CNc2nn[nH]n2)ccc1OCC(=O)NC(C)(C)C	FGF22 binding 44
COc1ccccc1-c1ccc2c(c1)O[C@@H](CN(C)Cc1ccc3c(c1)OCO3)[C@@H](C)CN([C@H](C)CO)S2(=O)=O	SIRT5 block 17 (no result: E-selectin induc)
CCCNC(=O)C[C@@H]1C[C@@H]2c3cc(NS(=O)(=O)c4ccccc4)ccc3O[C@@H]2[C@H](CO)O1	none (no result: SIRT5 block, S100A4 inh HTS)
O=C(C[C@@H]1C=C[C@@H](NS(=O)(=O)c2cccc(F)c2)[C@@H](CO)O1)N1CCCCC1	none (no result: miR122 inh)
C[C@H]1CN([C@@H](C)CO)C(=O)Cc2cc(N(C)C)ccc2O[C@H]1CN(C)C(=O)Nc1ccc(F)cc1	none (no result: miR122 inh)
C[C@H]1CCCCO[C@@H](CN(C)CC2CCCCC2)[C@@H](C)CN([C@@H](C)CO)C(=O)c2cc(NC(=O)Nc3ccc(F)cc3)ccc2O1	none
Cc1cccc(C)c1N=Cc1c(C(F)(F)F)[nH][nH]c1=O	FGF22 binding 43 (no result: E-selectin induc)
Cc1ccc(OCC(=O)Nc2nnc(C3CCCO3)s2)c(Br)c1 (centres undefined)	FGF22 binding 44 (no result: miR122 inh, E-selectin induc)
CC(C)NC(=O)CSCc1cccc(Br)c1	SIRT5 block 18.9 (no result: miR122 inh, E-selectin induc)
COc1cccc(CC(NC(C)=O)C(=O)NC2CCN(S(=O)(=O)c3ccc(F)cc3)CC2)c1OC (centres undefined)	none (no result: FGF22 binding, E-selectin induc)
C=CC[C@H](CC(=O)N(CCO)Cc1ccccc1)C(=O)N[C@@H](COC(=O)[C@H](CC=C)CC(=O)OC(C)(C)C)Cc1c[nH]c2ccccc12	SIRT5 block 27
Cc1ccnc(NS(=O)(=O)c2ccc(NC(=O)c3ccc([N+](=O)[O-])s3)cc2)n1	FGF22 binding 44.4 (no result: miR122 inh, E-selectin induc)
C[C@H](CO)N1C[C@H](C)[C@H](CN(C)Cc2ccc(Oc3ccccc3)cc2)Oc2ccc(NS(=O)(=O)c3cccs3)cc2C1=O	none
Cc1ccc(S(=O)(=O)Nc2ccc(C(=O)Nc3cc(C)on3)cc2)cc1	miR122 inh 115 (no result: FGF22 binding, SIRT5 block, S100A4 inh HTS, E-selectin induc)
Cc1ccccc1-c1cnc2c(c1)C(=O)N([C@H](C)CO)C[C@H](C)[C@H](CN(C)C(=O)CC1CC1)O2	none
Cc1cccc(N/C(N)=N/c2nc(C)cc(=O)[nH]2)c1	FGF22 binding 43.0 (no result: miR122 inh)
CN(CC1CCOCC1)C(=O)c1ccc2nc(Cc3cccc(Cl)c3)oc2c1	none
CCC(C)(C)NC(=O)Cn1c(=O)oc2cc(S(=O)(=O)N3CC(C)CC(C)C3)ccc21 (centres undefined)	none
Cc1ccc(-c2nn(-c3ccccc3)cc2C=C2SC(=S)N(CCS(=O)(=O)O)C2=O)cc1	SIRT5 block 55
C[C@H]1CN([C@@H](C)CO)C(=O)c2cc(NC(=O)CCC(F)(F)F)ccc2O[C@H]1CN(C)Cc1ccc(C(F)(F)F)cc1	SIRT5 block 20
O=C(C[C@@H]1C[C@@H]2c3cc(NC(=O)NC4CCCC4)ccc3O[C@@H]2[C@H](CO)O1)NCc1ccc(-c2ccccc2)cc1	none
CC(C)C#Cc1ccc2c(c1)O[C@H](CN(C)C(=O)c1cccc(F)c1)[C@H](C)CN([C@@H](C)CO)S2(=O)=O	none
CS(=O)(=O)N1CCN(CCN2C(=O)c3cccc4cccc(c34)C2=O)CC1	FGF22 binding 45.2 (no result: miR122 inh, E-selectin induc)
COCCOC(=O)N1C(=O)[C@@]2(c3cc(C#CCC(C(=O)OC)C(=O)OC)ccc31)[C@H](c1ccccc1OCCO)N1[C@H](c3ccccc3)[C@H](c3ccccc3)OC(=O)[C@H]1[C@@H]2C(=O)NC[C@H](O)c1ccccc1	SIRT5 block 16.2 (no result: miR122 inh, E-selectin induc)
O=C(O)CN1C(=O)/C(=C\c2cccc(OCc3ccc(Cl)cc3Cl)c2)SC1=S	SIRT5 block 15.4 (no result: E-selectin induc)
COc1ccccc1N1CCN(C(=O)Nc2ccc([N+](=O)[O-])cc2)CC1	none (no result: E-selectin induc)
CN1C(=O)c2cc(NS(C)(=O)=O)ccc2OC[C@@H]2O[C@H](CC(=O)NCc3ccc(-c4ccccc4)cc3)CC[C@@H]21	E-selectin induc 64.7 (no result: miR122 inh)
Cc1cc(C(=O)N/N=C/c2ccc[nH]2)no1	none (no result: FGF22 binding, SIRT5 block, S100A4 inh HTS, E-selectin induc)
COc1ccc(CCNC(=O)[C@@]2(Sc3ccc(C)cc3)CC(=O)N(C(C)C)[C@@H]2c2ccc(CO)cc2I)cc1	FGF22 binding 1.3 (no result: miR122 inh, E-selectin induc)
COc1ccc(NC(=O)Nc2ccc3c(c2)CC(=O)N([C@@H](C)CO)C[C@@H](C)[C@@H](CN(C)S(=O)(=O)c2ccc(C)cc2)O3)cc1	none (no result: miR122 inh)
COc1ccccc1C(=O)Nc1ccc2c(c1)OC[C@H](C)N(C)C[C@H](C)[C@H](OC)CN(C)C2=O	none
CCOc1ccccc1-c1nc(-c2ccc(C)nc2OC)no1	miR122 inh 130.1 (no result: FGF22 binding, SIRT5 block, S100A4 inh HTS, E-selectin induc)
O=C(Nc1ccc(F)cc1)N[C@H]1CC[C@H](CCn2cc(C3(O)CCCC3)nn2)O[C@H]1CO	none (no result: miR122 inh)
O=S(=O)([N-]c1nc2ccccc2nc1-[n+]1ccccc1)c1ccc(F)cc1	FGF22 binding 45 (no result: miR122 inh, E-selectin induc)
O=S(=O)(Nc1ccc2cn[nH]c2c1)c1ccc(Cl)cc1	none (no result: FGF22 binding, SIRT5 block, S100A4 inh HTS, E-selectin induc)
COc1cc(NC(=S)N2CCCC(CO)C2)c(OC)cc1Cl (centres undefined)	FGF22 binding 44 (no result: miR122 inh, E-selectin induc)
O=C(O)CCNc1ccc(NCCC(=O)O)c2c1C(=O)c1ccccc1C2=O	SIRT5 block 17.1 (no result: miR122 inh, E-selectin induc)
CC=Cc1ccc2n(c1=O)C[C@H]1[C@H](CO)[C@@H](C(=O)NCC3CC3)[C@@H]2N1Cc1cccnc1 (mixture of isomers)	S100A4 inh HTS 121.8
